ChEMBL document CHEMBL4346661, “Design, synthesis and evaluation of novel diaryl-1,5-diazoles derivatives bearing morpholine as potent dual COX-2/5-LOX inhibitors and antitumor agents” (Eur J Med Chem, 2019)
One block for each molecule: values may come before it. The source made the active and inactive calls. No cut-off for these calls is given here.

How the values were obtained:
B16-F10 [1] = test: Antiproliferative activity against mouse B16F10 cells incubated for 48 hrs by MTT assay; type: functional, cell-based; conditions: B16-F10, 48 h
In short: (§1)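 MTT assay on F10 (murine melanoma), HeLa, A549, MCF-7 and 293T (human renal epithelium) cells. IC50 given as mean ± SD of three independent experiments.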

[2] = target: Prostaglandin G/H synthase 1 (Homo sapiens, UniProt P23219); test: Inhibition of COX1 (unknown origin) using arachidonic acid as substrate incubated for 10 mins by Ellman's reagent based COX-1/COX-2 ELISA assay
Prostaglandin G/H synthase 1, sequence (P23219 whole entry): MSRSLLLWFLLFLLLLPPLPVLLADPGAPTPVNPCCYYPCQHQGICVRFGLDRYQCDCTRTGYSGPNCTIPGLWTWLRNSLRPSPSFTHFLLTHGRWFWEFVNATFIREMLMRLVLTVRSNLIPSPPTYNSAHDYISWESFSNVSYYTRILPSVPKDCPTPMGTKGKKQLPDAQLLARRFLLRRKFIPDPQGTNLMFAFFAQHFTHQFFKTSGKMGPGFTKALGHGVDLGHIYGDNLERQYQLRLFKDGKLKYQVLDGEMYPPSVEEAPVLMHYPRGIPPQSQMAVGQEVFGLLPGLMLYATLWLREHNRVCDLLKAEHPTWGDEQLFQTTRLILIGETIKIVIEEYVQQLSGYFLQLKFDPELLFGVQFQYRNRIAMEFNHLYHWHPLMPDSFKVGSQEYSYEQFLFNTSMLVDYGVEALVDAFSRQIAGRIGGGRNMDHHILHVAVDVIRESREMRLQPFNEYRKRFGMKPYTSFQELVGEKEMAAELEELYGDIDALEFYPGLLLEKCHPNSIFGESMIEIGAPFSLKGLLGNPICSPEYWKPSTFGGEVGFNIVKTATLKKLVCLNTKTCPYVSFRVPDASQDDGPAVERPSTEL

HeLa = test: Antiproliferative activity against human HeLa cells incubated for 48 hrs by MTT assay; type: functional, cell-based; in short: as §1
[3] = Inhibition of 5-LOX assessed as calcium ionophore A23187-stimulated LTB4 production preincubated for 30 mins followed by calcium ionophore A23187 addition and measured after 30 mins by ELISA
MCF7 = test: Antiproliferative activity against human MCF7 cells incubated for 48 hrs by MTT assay; type: functional, cell-based; conditions: MCF7, 48 h; in short: as §1
[4] = target: T1, Prostaglandin G/H synthase 2 (Homo sapiens, UniProt P35354); test: Inhibition of COX2 (unknown origin) using arachidonic acid as substrate incubated for 10 mins by Ellman's reagent based COX-1/COX-2 ELISA assay
T1 sequence (P35354 whole entry): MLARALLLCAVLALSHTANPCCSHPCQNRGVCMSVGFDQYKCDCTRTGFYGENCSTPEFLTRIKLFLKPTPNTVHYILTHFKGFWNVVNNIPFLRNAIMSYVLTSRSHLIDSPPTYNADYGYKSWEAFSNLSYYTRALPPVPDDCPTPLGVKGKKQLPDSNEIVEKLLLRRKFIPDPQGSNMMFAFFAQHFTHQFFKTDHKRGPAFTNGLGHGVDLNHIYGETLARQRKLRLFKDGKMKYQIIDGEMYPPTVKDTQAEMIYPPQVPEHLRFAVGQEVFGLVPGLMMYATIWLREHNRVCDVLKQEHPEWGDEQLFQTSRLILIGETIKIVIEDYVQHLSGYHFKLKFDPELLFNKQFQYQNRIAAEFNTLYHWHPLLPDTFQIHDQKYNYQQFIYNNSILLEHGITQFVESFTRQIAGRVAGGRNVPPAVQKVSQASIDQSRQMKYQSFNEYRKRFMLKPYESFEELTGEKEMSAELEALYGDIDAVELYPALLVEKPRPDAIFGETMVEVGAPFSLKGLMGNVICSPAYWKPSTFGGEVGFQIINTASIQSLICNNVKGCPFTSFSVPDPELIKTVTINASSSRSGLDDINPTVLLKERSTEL

Homo sapiens = species on record: Homo sapiens; test: Selectivity index, ratio of IC50 for COX1 (unknown origin) to IC50 for COX2 (unknown origin)
In short: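 Ratio of COX-1 IC50 to COX-2 IC50, from human COX-1 and human COX-2 inhibitor screening assay kits. Each IC50 is the concentration giving 50% enzyme inhibition, taken as the mean of four determinations.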

A549 = test: Antiproliferative activity against human A549 cells incubated for 48 hrs by MTT assay; type: functional, cell-based; conditions: A549, 48 h; in short: as §1
HEK-293T = test: Antiproliferative activity against human 293T cells incubated for 48 hrs by MTT assay; type: cell-based; in short: as §1
B16-F10 [5] = test: Antitumor activity against mouse B16F10 cells implanted in nude mouse assessed as reduction in tumor size at 20 mg/kg, ip administered once per 2 days for 14 days by caliper method; type: functional
In short: (§2)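 Nude mice were given 5×10^6 F10 cells subcutaneously in the right flank. At about 100 mm3, 24 mice were randomized into four groups of vehicle or compound. Dosing was intraperitoneal every two days for two weeks. Tumor volume was recorded every other day. Tumors were excised and weighed after the last treatment, and body weight was monitored.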

B16-F10 [6] = test: Antitumor activity against mouse B16F10 cells implanted in nude mouse assessed as decrease in tumor weight at 20 mg/kg, ip administered once per 2 days for 14 days by caliper method relative to control; type: functional, organism-based; in short: as §2
B16-F10 [7] = test: Inhibition of LPS-induced PGE2 production in mouse B16F10 cells at 6.25 uM incubated for 24 hrs by enzyme immunoassay; type: functional, cell-based
In short: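 F10 cells treated for 24 h alongside LPS (1 µg/ml), test agent at 6.25 µM. Supernatant collected by centrifugation and PGE2 measured with a PGE2 enzyme immunoassay (ELISA) kit. Mean ± SD of three independent experiments.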

Compound: NS(=O)(=O)c1ccc(-n2nc(C(=O)N3CCSCC3)cc2-c2cccc(Cl)c2)cc1
IC50 (B16-F10 [1]): 13.9 µM | IC50 [2]: 29.4 µM | IC50 (HeLa): 14.8 µM | IC50 [3]: 0.87 µM | IC50 (MCF7): 12.5 µM | IC50 [4]: 0.21 to 0.22 µM | Ratio IC50 (Homo sapiens): 140 | IC50 (A549): 15.4 µM | IC50 (HEK-293T): 191 µM

Compound: NS(=O)(=O)c1ccc(-n2nc(C(=O)N3CCSCC3)cc2-c2ccc(C(F)(F)F)cc2)cc1
IC50 (B16-F10 [1]): 8.16 µM | IC50 [2]: 30.8 µM | IC50 (HeLa): 9.94 µM | IC50 [3]: 0.71 µM | IC50 (MCF7): 9.25 µM | IC50 [4]: 0.19 µM | Ratio IC50 (Homo sapiens): 162 | IC50 (A549): 10.2 µM | IC50 (HEK-293T): 136 µM

Compound: NS(=O)(=O)c1ccc(-n2nc(C(=O)N3CCSCC3)cc2-c2ccc(Br)cc2)cc1
IC50 (B16-F10 [1]): 12.1 µM | IC50 (HeLa): 16 µM | IC50 [3]: 1.21 µM | IC50 (MCF7): 14.6 µM | IC50 [4]: 1.28 µM | IC50 (A549): 17.7 µM | IC50 (HEK-293T): 197 µM

Compound: Cc1ccc(-c2cc(C(F)(F)F)nn2-c2ccc(S(N)(=O)=O)cc2)cc1 [CELECOXIB]
IC50 (B16-F10 [1]): 13.3 µM | Activity (B16-F10 [5]): 978.35 mm3 | IC50 (MCF7): 12.6 µM | Activity (B16-F10 [6]): Active | inhibition (B16-F10 [7]): Active | IC50 (A549): 11 µM | IC50 (HEK-293T): 97.9 µM

Compound: CCOc1ccc(-c2cc(C(=O)NCCCN3CCOCC3)nn2-c2ccc(S(N)(=O)=O)cc2)cc1
IC50 (B16-F10 [1]): 12.9 µM | IC50 (HeLa): 19.2 µM | IC50 [3]: 0.84 µM | IC50 (MCF7): 15 µM | IC50 [4]: 0.91 µM | IC50 (A549): 17.8 µM | IC50 (HEK-293T): 138 µM

Compound: NS(=O)(=O)c1ccc(-n2nc(C(=O)N3CCOCC3)cc2-c2ccccc2)cc1
IC50 (B16-F10 [1]): 16.2 µM | IC50 (HeLa): > 100 µM | IC50 [3]: 1.19 µM | IC50 (MCF7): 16.5 µM | IC50 [4]: 0.69 µM | IC50 (A549): 26.1 µM | IC50 (HEK-293T): 184 µM

Now from value to molecule, other results behind:

IC50 (B16-F10 [1]): 14.4 µM | IC50 [2]: 28.5 µM | IC50 (HeLa): 29.8 µM | IC50 [3]: 0.75 µM | IC50 (MCF7): 14.7 µM | IC50 [4]: 0.21 µM | Ratio IC50 (Homo sapiens): 136 | IC50 (A549): 15.2 µM
Compound: NS(=O)(=O)c1ccc(-n2nc(C(=O)OCCCN3CCOCC3)cc2-c2ccc(C(F)(F)F)cc2)cc1
IC50 (HEK-293T): 179 µM

IC50 (B16-F10 [1]): 18.1 µM | IC50 (HeLa): > 100 µM | IC50 [3]: 0.84 µM | IC50 (MCF7): 19.3 µM | IC50 [4]: 0.21 µM | IC50 (A549): > 100 µM
Compound: NS(=O)(=O)c1ccc(-n2nc(C(=O)OCCN3CCOCC3)cc2-c2ccc(F)cc2)cc1
IC50 (HEK-293T): 146 µM

IC50 (B16-F10 [1]): 22 µM | IC50 (HeLa): 25.4 µM | IC50 [3]: 0.87 µM | IC50 (MCF7): 25.8 µM | IC50 [4]: 0.25 µM | IC50 (A549): 23 µM
Compound: NS(=O)(=O)c1ccc(-n2nc(C(=O)OCCN3CCOCC3)cc2-c2ccc(Cl)cc2)cc1
IC50 (HEK-293T): 122 µM
